From ChEMBL document CHEMBL1128605, “(1S,2S)-1-(4-hydroxyphenyl)-2-(4-hydroxy-4-phenylpiperidino)-1-propanol: a potent new neuroprotectant which blocks N-methyl-D-aspartate responses” (J Med Chem, 1995)
The source made the active and inactive calls. The rule behind the calls is not given here.

Assays:
Rattus norvegicus [1] = species: Rattus norvegicus; assay: Selectivity between protection against glutamate-induced neuronal damage and alpha 1 adrenergic affinity; Not significant
In short: (§1)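 Selectivity index: ratio of α1 adrenergic affinity ([3H]prazosin binding IC50) to neuroprotection IC50 (inhibition of glutamate-induced death of primary rat hippocampal neurons).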

Glutamate NMDA receptor = assay: In vitro inhibition of glutamate induced neuronal death in primary cultures of rat hippocampal neurons.; assay type: functional, tissue-based, Hippocampus
[2] = target: T1, Adrenergic receptor alpha-1 (Rattus norvegicus, UniProt P15823+P23944+P43140); assay: In vitro binding affinity against Alpha-1 adrenergic receptor using [3H]prazosin as radioligand; assay type: protein assay
T1 sequence (P15823 whole entry): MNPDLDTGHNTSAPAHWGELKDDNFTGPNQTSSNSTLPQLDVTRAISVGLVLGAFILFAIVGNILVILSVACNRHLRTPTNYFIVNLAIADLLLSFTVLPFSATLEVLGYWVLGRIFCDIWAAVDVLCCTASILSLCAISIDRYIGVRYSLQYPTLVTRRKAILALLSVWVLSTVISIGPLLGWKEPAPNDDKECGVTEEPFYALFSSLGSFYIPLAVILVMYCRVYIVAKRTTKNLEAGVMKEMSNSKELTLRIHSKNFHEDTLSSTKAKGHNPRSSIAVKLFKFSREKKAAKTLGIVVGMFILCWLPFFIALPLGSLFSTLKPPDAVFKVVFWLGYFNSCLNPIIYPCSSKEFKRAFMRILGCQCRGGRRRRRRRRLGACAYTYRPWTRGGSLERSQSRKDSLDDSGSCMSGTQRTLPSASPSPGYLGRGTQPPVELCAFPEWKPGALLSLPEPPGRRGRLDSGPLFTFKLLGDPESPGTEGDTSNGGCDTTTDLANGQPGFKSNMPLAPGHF
T1 sequence (P23944 whole entry): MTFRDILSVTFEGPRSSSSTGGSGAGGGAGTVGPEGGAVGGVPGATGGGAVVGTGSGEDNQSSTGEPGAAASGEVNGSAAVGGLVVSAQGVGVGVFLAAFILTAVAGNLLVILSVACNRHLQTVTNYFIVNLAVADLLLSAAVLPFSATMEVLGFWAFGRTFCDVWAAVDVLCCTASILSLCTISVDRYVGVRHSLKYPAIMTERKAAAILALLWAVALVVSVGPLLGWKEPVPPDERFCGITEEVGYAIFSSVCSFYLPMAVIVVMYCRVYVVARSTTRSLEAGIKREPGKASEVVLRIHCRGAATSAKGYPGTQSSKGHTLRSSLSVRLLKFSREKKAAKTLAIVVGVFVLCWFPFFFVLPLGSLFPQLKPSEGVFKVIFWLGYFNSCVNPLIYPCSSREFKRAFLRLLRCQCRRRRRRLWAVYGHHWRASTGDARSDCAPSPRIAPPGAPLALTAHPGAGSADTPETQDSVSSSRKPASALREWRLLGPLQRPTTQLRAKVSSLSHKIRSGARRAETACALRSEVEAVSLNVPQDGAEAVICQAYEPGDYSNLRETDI
T1 sequence (P43140 whole entry): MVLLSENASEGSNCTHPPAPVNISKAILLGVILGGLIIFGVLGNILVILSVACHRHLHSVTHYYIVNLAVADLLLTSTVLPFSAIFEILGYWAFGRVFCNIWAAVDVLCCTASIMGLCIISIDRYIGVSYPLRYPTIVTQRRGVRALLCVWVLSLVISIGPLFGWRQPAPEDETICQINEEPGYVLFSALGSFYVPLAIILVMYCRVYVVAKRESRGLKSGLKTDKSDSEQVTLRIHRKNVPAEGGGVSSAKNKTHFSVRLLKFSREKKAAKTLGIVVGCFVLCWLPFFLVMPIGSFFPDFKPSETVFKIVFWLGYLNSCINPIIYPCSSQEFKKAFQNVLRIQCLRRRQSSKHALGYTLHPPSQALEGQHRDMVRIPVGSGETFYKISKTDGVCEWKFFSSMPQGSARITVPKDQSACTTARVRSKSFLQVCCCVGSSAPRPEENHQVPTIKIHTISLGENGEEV

Rattus norvegicus [3] = species: Rattus norvegicus; assay: Selectivity between protection against glutamate-induced neuronal damage and alpha 1 adrenergic affinity; in short: as §1
[4] = In vivo inhibition of NMDA-stimulated fos induction in mouse following i.p. administration.; assay type: functional; conditions: ip
In short: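 Male CF-1 mice (20–25 g), 12 h light/dark, 22 °C. Compound in 50% poly(ethylene glycol) given ip 30 min before NMDA 75 mg/kg ip (subseizure dose). After 1 h: pentobarbital, paraformaldehyde perfusion, two 50 μm hippocampal coronal sections per brain. Sheep anti-Fos (1:1500) immunostaining by avidin–biotin method, glucose oxidase substrate. ED50 calculated against vehicle-only and NMDA-only sections.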

Rattus norvegicus [5] = assay: In vivo inhibition of haloperidol-induced catalepsy in rat following s.c. administration.; assay type: functional; conditions: sc

SMILES | Selectivity ratio (Rattus norvegicus [1]) | IC50 (Glutamate NMDA receptor) | IC50 [2] | Selectivity ratio (Rattus norvegicus [3]) | ED50 [4] | ED50 (Rattus norvegicus [5])
COC1(Cc2ccccc2)CCN([C@@H](C)[C@@H](O)c2ccc(O)cc2)CC1 | inactive | > 10 µM |  |  |  | 
C[C@@H]([C@@H](O)c1ccc(O)cc1)N1CCC(O)(Cc2ccccc2)CC1 |  |  | > 10 µM | > 172 |  | 
C[C@@H]([C@@H](O)c1ccc(O)cc1)N1CCC(O)(c2ccc(Cl)cc2)CC1 |  | 0.002 µM | 1.48 µM | 740 |  | 
Cc1ccc(C2(O)CCN([C@@H](C)[C@@H](O)c3ccc(O)cc3)CC2)cc1 |  | 0.0027 µM | 2.166 µM | 1080 |  | 
C[C@@H]([C@@H](O)c1ccc(O)cc1)N1CCC(O)(c2ccccc2)CC1 (stereo in doubt) [TRAXOPRODIL] |  |  | 19.52 µM |  | 1 mg/kg | 0.4 mg/kg
C[C@H]([C@H](O)c1ccc(O)cc1)N1CCC(O)(c2ccccc2)CC1 |  |  | 8.45 µM |  | 5 mg/kg | 0.5 mg/kg
C[C@@H]([C@@H](O)c1ccc(O)cc1)N1CCC(O)(CCCCc2ccccc2)CC1 |  | 1 µM | 2.3 µM | 2.3 |  | 
C[C@@H]([C@@H](O)c1ccc(O)cc1)N1CCN(Cc2ccccc2)CC1 | inactive |  |  |  |  | 
C[C@@H]([C@@H](O)c1ccc(O)cc1)N1CCN(C(=O)c2ccccc2)CC1 | inactive | > 10 µM | > 10 µM |  |  | 
C[C@@H]([C@@H](O)c1ccc(O)cc1)N1CCC(O)(c2ccccc2)CC1 (stereo in doubt; 10) [TRAXOPRODIL] |  |  | 5.7 µM |  |  | 
Oc1ccc(C(O)CN2CCC(O)(Cc3ccccc3)CC2)cc1 (stereo not given) |  | 0.063 µM | > 10 µM | > 158 |  | 
C[C@@H]([C@@H](O)c1ccccc1)N1CCC(O)(c2ccccc2)CC1 | inactive | > 1 µM | > 10 µM |  |  | 
C[C@@H]([C@@H](O)c1ccc(F)cc1)N1CCC(O)(c2ccccc2)CC1 | inactive | > 1 µM | 6.9 µM |  |  | 
C[C@@H]([C@@H](O)c1ccc(O)cc1)N1CCC(O)(c2ccc(F)cc2)CC1 |  | 0.004 µM | 2.7 µM | 675 |  | 
C[C@@H]([C@@H](O)c1ccc(Cl)cc1)N1CCC(O)(c2ccccc2)CC1 | inactive | > 1 µM | 3.133 µM |  |  | 
C[C@@H]([C@@H](O)c1ccc(O)cc1)N1CCC(O)(CCc2ccccc2)CC1 |  | 0.0013 µM | 0.137 µM | 105 |  | 
C[C@@H]([C@@H](O)c1ccc(O)cc1)N1CCC(O)(CCCc2ccccc2)CC1 |  | 0.0157 µM | 2.35 µM | 150 |  | 
CC[C@@H]([C@@H](O)c1ccc(O)cc1)N1CCC(O)(Cc2ccccc2)CC1 |  | 0.068 µM | > 10 µM | > 147 |  | 
CCC[C@@H]([C@@H](O)c1ccc(O)cc1)N1CCC(O)(Cc2ccccc2)CC1 |  |  | > 10 µM | 7.7 |  | 
